The source made the active and inactive calls. The rule behind the calls is not given here.

Data set [1] deals with Putative lanosterol 14-alpha-demethylase (Leishmania infantum, UniProt A2TEF2). Kind of data set: Binding affinity to Leishmania infantum CYP51 expressed in Escherichia coli. An outline of the steps: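 Purified E. coli-expressed L. infantum CYP51 at 0.5 μM is titrated with ligand at 0.1–1 μM in 5 cm path cuvettes. Difference-spectrum absorbance change Δ(A430−A411) is plotted against ligand concentration. Apparent Kd comes from a Morrison (quadratic) tight-binding fit by nonlinear regression.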
Putative lanosterol 14-alpha-demethylase, sequence (A2TEF2 whole entry): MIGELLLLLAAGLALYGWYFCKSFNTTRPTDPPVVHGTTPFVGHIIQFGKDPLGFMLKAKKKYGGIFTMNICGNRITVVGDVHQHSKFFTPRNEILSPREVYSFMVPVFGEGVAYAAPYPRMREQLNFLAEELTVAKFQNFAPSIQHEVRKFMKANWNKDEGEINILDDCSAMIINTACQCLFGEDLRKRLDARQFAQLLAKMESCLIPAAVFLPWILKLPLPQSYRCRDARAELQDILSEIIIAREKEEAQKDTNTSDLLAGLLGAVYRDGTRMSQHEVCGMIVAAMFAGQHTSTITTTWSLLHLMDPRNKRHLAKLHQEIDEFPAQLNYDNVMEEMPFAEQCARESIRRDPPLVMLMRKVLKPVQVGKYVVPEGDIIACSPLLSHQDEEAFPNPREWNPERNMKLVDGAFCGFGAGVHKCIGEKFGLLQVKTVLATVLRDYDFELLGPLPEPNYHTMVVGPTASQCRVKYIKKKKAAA

For data set [2], the target named is Sterol 14-alpha demethylase (Trypanosoma cruzi (strain CL Brener), UniProt Q7Z1V1). Kind of data set: Binding affinity to Trypanosoma cruzi Y CYP51A expressed in Escherichia coli. Summed up: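 Recombinant CYP51A from Y strain T. cruzi, expressed in E. coli and purified, titrated spectrally at 0.5 μM P450 in 5 cm path cuvettes with ligand over 0.1–1 μM. Type of absorbance change in difference spectra Δ(A430-A411) plotted against ligand concentration. Apparent Kd obtained by fitting to the Morrison quadratic tight-binding equation by nonlinear regression.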
Sterol 14-alpha demethylase, sequence (Q7Z1V1 whole entry): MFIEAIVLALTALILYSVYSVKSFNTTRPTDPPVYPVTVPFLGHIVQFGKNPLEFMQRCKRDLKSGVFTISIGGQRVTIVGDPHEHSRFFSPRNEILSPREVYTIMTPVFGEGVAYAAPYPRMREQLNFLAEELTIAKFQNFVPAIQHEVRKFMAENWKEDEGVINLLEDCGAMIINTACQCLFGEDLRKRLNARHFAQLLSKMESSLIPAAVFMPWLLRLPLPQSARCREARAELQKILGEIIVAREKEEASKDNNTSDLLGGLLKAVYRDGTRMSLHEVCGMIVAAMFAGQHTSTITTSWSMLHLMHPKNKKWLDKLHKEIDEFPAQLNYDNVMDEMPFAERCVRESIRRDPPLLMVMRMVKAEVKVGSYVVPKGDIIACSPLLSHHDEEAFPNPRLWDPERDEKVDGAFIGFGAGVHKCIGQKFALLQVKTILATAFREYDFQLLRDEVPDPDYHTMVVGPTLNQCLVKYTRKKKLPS

Data set [3] deals with Trypanosoma cruzi. Kind of data set: Antiparasitic activity against GFP-expressing Trypanosoma cruzi Y amastigote formss infected in cardiomyocytes assessed as reduction in rate of parasite multiplication within infected cardiomyocytes measured at 72 hrs post infection by fluorescence microscopy. It counts as functional, organism-based. An outline of the steps: (§1)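 GFP-expressing trypomastigotes (Tulahuen or Y strain) infect cardiomyocyte monolayers at 10 parasites per cell, in DMEM + 10% FBS. Unbound parasites are washed off. At 24 h of infection, inhibitors at 0.5–25 nM in DMSO/DMEM are added and cultured 48 h. Read-out is at 72 h post-infection as GFP fluorescence (RFU) after PBS wash; microscopy uses paraformaldehyde fixation, DAPI and phalloidin stain. Triplicate.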

Data set [4] relates to Trypanosoma cruzi. Kind of data set: Antiparasitic activity against GFP-expressing Trypanosoma cruzi Tulahuen amastigote formss infected in cardiomyocytes assessed as reduction in rate of parasite multiplication within infected cardiomyocytes measured at 72 hrs post infection by fluorescence microscopy. It counts as functional, organism-based. Summed up:
as §1

A short description of data set [5]: Half life in CD1 mouse liver microsomes at 1 uM preincubated for 5 mins followed by NADPH addition and measured by LC/MS/MS analysis. It counts as ADME, microsome. Particulars: mouse, microsomes, 1 µM. Background: Liver microsomes are vesicles of endoplasmic reticulum, rich in cytochrome P450 enzymes.
Data set [6] in a line: Drug uptake in BALB/c mouse heart at 25 mg/kg, po via gavage measured after 4 hrs post dose by […]. It counts as ADME, organism-based. Particulars: read-out: Drug uptake. Summed up: (§2)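 BALB/c mice get a single oral gavage dose of 25 mg/kg; tissues are collected 4 h post-dose. About 100 mg tissue is diluted 5-fold in PBS and homogenized. Homogenate is extracted as for plasma (ketoconazole internal standard, acetonitrile extraction) and quantified by HPLC-UV at 291 nm, 0.1 μM detection limit, n=2.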

A short description of data set [7]: Half life in Sprague-Dawley rat liver microsomes at 1 uM preincubated for 5 mins followed by NADPH addition and measured by LC/MS/MS analysis. It counts as ADME, microsome. Particulars: microsomes, 1 µM.
A short description of data set [8]: Drug uptake in BALB/c mouse lungs at 25 mg/kg, po via gavage measured after 4 hrs post dose by […]. It counts as ADME, organism-based, Lung. As to conditions: read-out: Drug uptake. Summed up: as §2
Data set [9] can be described thus: Drug uptake in BALB/c mouse blood at 25 mg/kg, po via gavage measured after 4 hrs post dose by […]. It counts as ADME, organism-based. Particulars: read-out: Drug uptake. An outline of the steps: as §2
Data set [10] in a line: Hepatic clearance in human liver microsomes at 1 uM preincubated for 5 mins followed by NADPH addition and measured after 45 mins by LC/MS/MS analysis. It counts as ADME, microsome.
The nature of data set [11]: Drug uptake in BALB/c mouse brain at 25 mg/kg, po via gavage measured after 4 hrs post dose by […]. The data set is classed as ADME, organism-based. As to conditions: read-out: Drug uptake. Summed up:
as §2

A short description of data set [12]: Intrinsic clearance in CD1 mouse liver microsomes at 1 uM preincubated for 5 mins followed by NADPH addition and measured after 45 mins by LC/MS/MS analysis. It counts as ADME, microsome. Particulars: read-out: CLH.
Data set [13] can be described thus: Lipophilicity, log P of the compound. The data set is classed as physicochemical. Particulars: octanol/water.
Data set [14] is described as follows: Maximum plasma concentration in BALB/c mouse at 25 mg/kg, po via gavage by […]. The data set is classed as ADME, organism-based. Also noted: dose 25 mg/kg, route oral. Summed up:
(§3)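 Single oral gavage dose of 25 mg/kg in BALB/c mice; blood sampled at 1, 2, 4, 6, 10, 16, 24 h. Plasma is diluted in PBS with ketoconazole internal standard, extracted with 80% acetonitrile, dried and redissolved. Analysed by reversed-phase HPLC with UV at 291/250 nm, 0.1 μM detection limit. Lifetime is time until undetectable.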

A short description of data set [15]: Hepatic clearance in CD1 mouse liver microsomes at 1 uM preincubated for 5 mins followed by NADPH addition and measured after 45 mins by LC/MS/MS analysis. It counts as ADME, microsome.
The nature of data set [16]: Drug uptake in BALB/c mouse liver at 25 mg/kg, po via gavage measured after 4 hrs post dose by […]. The data set is classed as ADME, organism-based. Particulars: read-out: Drug uptake. An outline of the steps: as §2
Data set [17] is described as follows: Hepatic clearance in Sprague-Dawley rat liver microsomes at 1 uM preincubated for 5 mins followed by NADPH addition and measured after 45 mins by LC/MS/MS analysis. It counts as ADME, microsome. An outline of the steps: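 Pooled liver microsomes at 0.5 mg/mL: human (mixed gender), male Sprague-Dawley rat, or male CD-1 mouse, with test compound at 1 μM, triplicate. In vitro t1/2 is scaled to CLint (45 mg microsomes/g liver; 45 g liver/kg scaling factor). CLhep uses well-stirred model with hepatic blood flow 21 (human), 70 (rat), 90 (mouse) mL/min/kg.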

Data set [18] in a line: Intrinsic clearance in Sprague-Dawley rat liver microsomes at 1 uM preincubated for 5 mins followed by NADPH addition and measured after 45 mins by LC/MS/MS analysis. As to conditions: read-out: CLH. It counts as ADME, microsome.
A short description of data set [19]: Drug uptake in BALB/c mouse spleen at 25 mg/kg, po via gavage measured after 4 hrs post dose by […]. It counts as ADME, organism-based. As to conditions: read-out: Drug uptake. An outline of the steps:
as §2

Data set [20] can be described thus: Half life in human liver microsomes at 1 uM preincubated for 5 mins followed by NADPH addition and measured by LC/MS/MS analysis. The data set is classed as ADME, microsome. Particulars: microsomes, 1 µM.
A short description of data set [21]: Intrinsic clearance in human liver microsomes at 1 uM preincubated for 5 mins followed by NADPH addition and measured after 45 mins by LC/MS/MS analysis. It counts as ADME, microsome. Particulars: read-out: CLH.
Data set [22] in a line: Plasma concentration in BALB/c mouse assessed as time until the compound becomes undetectable at 25 mg/kg, po via gavage […]. The data set is classed as ADME, organism-based. As to conditions: in vivo. An outline of the steps:
as §3

Data set [23] has as its target Sterol 14-alpha demethylase (Trypanosoma cruzi (strain CL Brener)) (UniProt Q7Z1V1). As to the kind of experiment: Inhibition of Trypanosoma cruzi Y CYP51 expressed in Escherichia coli using [3-3H]-eburicol as substrate after 60 mins by LC-MS analysis. Summed up:
(§4)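 Reconstituted reaction: 1 μM purified CYP51, 2 μM T. brucei NADPH-P450 reductase, 100 μM dilauroylphosphatidylcholine, isocitrate dehydrogenase/isocitrate regeneration, 50 mM K phosphate pH 7.2, 10% glycerol. [3-3H]sterol substrate at 50 μM final (eburicol for T. cruzi; obtusifoliol for T. brucei and L. infantum) with inhibitor at 1.1 μM final. Preincubate 60 s at 37 °C, start with 100 μM NADPH, run 60 min, EtOAc extraction. Gives % inhibition of 14α-demethylation, triplicate, mean ± SD.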

In data set [24] the target is Putative lanosterol 14-alpha-demethylase (Leishmania infantum) (UniProt A2TEF2). As to the kind of experiment: Inhibition of Leishmania infantum CYP51 expressed in Escherichia coli using [3-3H]-obtusifoliol as substrate after 60 mins by LC-MS analysis. Summed up:
as §4

Data set [25] addresses Lanosterol 14-alpha-demethylase (Trypanosoma brucei brucei (strain 927/4 GUTat10.1)) (UniProt Q385E8). Kind of data set: Inhibition of Trypanosoma brucei […] CYP51 expressed in Escherichia coli using [3-3H]-obtusifoliol as substrate after 60 mins by LC-MS analysis. An outline of the steps:
as §4

Sterol 14-alpha demethylase (Trypanosoma cruzi (strain CL Brener)), sequence (Q7Z1V1 whole entry, looked up): as the sequence (Q7Z1V1 whole entry) above
Lanosterol 14-alpha-demethylase (Trypanosoma brucei brucei (strain 927/4 GUTat10.1)), sequence (Q385E8 1-481): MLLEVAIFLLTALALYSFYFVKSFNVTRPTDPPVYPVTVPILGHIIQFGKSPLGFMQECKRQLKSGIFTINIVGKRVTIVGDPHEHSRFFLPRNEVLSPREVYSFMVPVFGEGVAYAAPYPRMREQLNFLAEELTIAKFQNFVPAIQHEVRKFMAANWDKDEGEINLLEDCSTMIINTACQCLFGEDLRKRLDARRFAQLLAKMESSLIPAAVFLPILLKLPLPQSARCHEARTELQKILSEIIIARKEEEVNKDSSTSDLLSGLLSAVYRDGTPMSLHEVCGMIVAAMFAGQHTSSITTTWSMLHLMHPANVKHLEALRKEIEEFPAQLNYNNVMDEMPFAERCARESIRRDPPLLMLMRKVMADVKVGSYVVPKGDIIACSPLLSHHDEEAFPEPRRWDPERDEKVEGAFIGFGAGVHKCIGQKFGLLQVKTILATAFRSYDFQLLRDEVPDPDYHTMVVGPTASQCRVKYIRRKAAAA
Putative lanosterol 14-alpha-demethylase (Leishmania infantum), sequence (A2TEF2 1-480): as the sequence (A2TEF2 whole entry) above

The Kd is a measure of binding affinity in units of concentration. As usually defined, the EC50 is the concentration giving half of the maximal effect. Take `O=C(N[C@@H](Cn1ccnc1)c1ccc(Cl)cc1Cl)c1ccc(-c2nnc(-c3ccccc3)o2)cc1`: the figures for the Kd in data set [1] and in data set [2] were 2 nM and 8.3 nM, respectively. For the same compound, the EC50 in the data set with Trypanosoma cruzi [3] is 4 nM; in the data set with Trypanosoma cruzi [4], 1.3 nM.
What is called logP is a log measure of how a compound divides between an organic and an aqueous phase. Read a low logP as lower lipophilicity. For orientation: Cmax means the peak of the concentration-time curve. Regarding `O=C(N[C@@H](Cn1ccnc1)c1ccc(-c2ccc(F)cc2)cc1F)c1ccc(-c2nnc(-c3ccccc3)o2)cc1`, the dissociation constant (Kd) is 8.4 nM in [1] and 6.8 nM in data set [2]. Further, the t1/2 in [5] is 38 min; in [7], 158 min; in data set [20], 42 min. For the same compound, the concentration at 4 h turned out to be 16 µM in [6]; 74 µM in data set [8]; 22 µM in data set [9]; 1 µM in data set [11]; 34 µM in [16]; 21 µM in data set [19]. In addition, the EC50 was determined as 1.5 nM with Trypanosoma cruzi [3] and 1 nM in the data set on Trypanosoma cruzi [4]. Also, the CLhep predicted at 1 µM in data set [10] is 12.3 mL/min/kg; in [15], 55.6 mL/min/kg; in data set [17], 14.2 mL/min/kg. Besides, the CLint scaled at 1 µM is 145 mL/min/kg in data set [12], 17.7 mL/min/kg in data set [18] and 29.9 mL/min/kg in [21]. Moreover, the logP in data set [13] stood at 5.44. Moreover, the highest level in [14] (Cmax) was 24 µM.
As for `O=C(N[C@@H](Cn1ccnc1)c1ccc(-c2ccc(F)cc2)cc1Cl)c1ccc(-c2nnc(-c3ccccc3)o2)cc1`, the figures for the t1/2 in data set [5], in [7] and in data set [20] were 91 min, 79 min and 90 min, respectively. In addition, the concentration at 4 h was 3 µM in data set [6]; 18 µM in data set [8]; 12 µM in data set [9]; 0.2 µM in data set [11]; 20 µM in [16]; 6 µM in [19]. The CLhep predicted at 1 µM is 8.35 mL/min/kg in [10], 35.9 mL/min/kg in data set [15] and 23.6 mL/min/kg in [17]. For the same compound, the values for the CLint scaled at 1 µM in [12], in data set [18] and in data set [21] were 59.8 mL/min/kg, 35.5 mL/min/kg and 13.9 mL/min/kg, respectively. In data set [14], this compound had a Cmax of 13 µM. The Time in data set [22] amounted to 16 h.
On to `O=C(N[C@@H](Cn1ccnc1)c1ccc(-c2ccc(F)cc2)cc1Cl)c1ccc(-c2nnc(-c3ccccn3)o2)cc1`, for which the t1/2 in [5] was determined as 52 min; in [7], 95 min; in [20], 56 min. The concentration at 4 h in data set [6] came to 0.1 µM; in [8], 0.6 µM; in [9], 1 µM; in [11], 0.1 µM; in data set [16], 3 µM; in data set [19] it was 2 µM. Besides, the CLhep predicted at 1 µM was 10.8 mL/min/kg in data set [10], 48.4 mL/min/kg in [15] and 20.8 mL/min/kg in data set [17]. Besides, the CLint scaled at 1 µM in data set [12] worked out at 105 mL/min/kg; in [18] it was 29.7 mL/min/kg; in data set [21], 22.3 mL/min/kg. This compound yielded a logP in [13] of 4.93. Moreover, the highest level in data set [14] (Cmax) was 5 µM. Moreover, the Time in [22] turned out to be 10 h.
`O=C(N[C@@H](Cn1ccnc1)c1ccc(Cl)cc1Cl)c1ccc(-c2nnc(-c3ccc(OCC(F)(F)F)cc3F)o2)cc1`: the inhibition entry in [23], in data set [24] and in data set [25] was “Active” in each case. Further, the concentration at 4 h in data set [6] came to 6 µM; in data set [8], 38 µM; in data set [9], 3 µM; in [11] it was 0.15 µM; in data set [16] it was 32 µM; in data set [19] it was 6 µM. This compound also gave a t1/2 in data set [7] of 48 min. Further, the peak level in [14] (Cmax) was 7 µM. The Time in data set [22] came out at 6 h.
Take `[2H]c1c([2H])c([2H])c(-c2ccc([C@H](Cn3ccnc3)NC(=O)c3ccc(-c4nnc(-c5ccccc5)o4)cc3)c(Cl)c2)c([2H])c1[2H]`: the t1/2 turned out to be 25 min in [5], 22 min in [7] and 58 min in data set [20]. The concentration at 4 h was 3 µM in data set [6]; 26 µM in data set [8]; 4 µM in [9]; 0.2 µM in data set [11]; 17 µM in data set [16]; 3 µM in data set [19]. In addition, the values for the CLhep predicted at 1 µM in data set [10], in data set [15] and in data set [17] were 10.6 mL/min/kg, 63.9 mL/min/kg and 45.6 mL/min/kg, respectively. In addition, the values for the CLint scaled at 1 µM in data set [12], in [18] and in data set [21] were 220 mL/min/kg, 131 mL/min/kg and 21.2 mL/min/kg, respectively. In addition, the highest level in data set [14] (Cmax) was 15 µM. Moreover, the Time in data set [22] is < 16 h.
The compound `O=C(N[C@@H](Cn1ccnc1)c1cnc(-c2ccc(F)cc2)cc1Cl)c1ccc(-c2nnc(-c3ccccc3)o2)cc1` displayed a logP in [13] of 4.93.

These data come from ChEMBL document CHEMBL4257584, “Sterol 14α-Demethylase Structure-Based Optimization of Drug Candidates for Human Infections with the Protozoan Trypanosomatidae” (J Med Chem, 2018).
